These results are taken from publication PMC2862812 (Biochimica et biophysica acta, 2009).

The data set is described as follows: Tryptophan fluorescence of peptides in phosphate buffer without lipid. In kind it is physicochemical. Particulars: no lipid; from fluorescence and CD. An outline of the steps:
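7 μM peptide in buffer without liposomes, pH 8 or 4 (adjusted with dilute NaOH/HCl), temperature-controlled. Trp emission 310–450 nm, excitation 295 nm, slits 2–4/2 nm; CD spectra recorded in parallel.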

Where no end group is shown, it is not given here.

In the case of `CC[C@H](C)[C@H](NC(=O)[C@@H]1CCCN1C(=O)[C@H](CC(N)=O)NC(=O)[C@H](CCC(N)=O)NC(=O)[C@H](CCC(=O)O)NC(=O)[C@H](C)NC(=O)[C@H](C)N)C(=O)N[C@@H](Cc1ccc(O)cc1)C(=O)N[C@@H](Cc1c[nH]c2ccccc12)C(=O)N[C@@H](C)C(=O)N[C@@H](CCCNC(=N)N)C(=O)N[C@@H](Cc1ccc(O)cc1)C(=O)N[C@@H](C)C(=O)N[C@@H](CC(=O)O)C(=O)N[C@@H](Cc1c[nH]c2ccccc12)C(=O)N[C@@H](CC(C)C)C(=O)N[C@@H](Cc1ccccc1)C(=O)N[C@H](C(=O)N[C@H](C(=O)N1CCC[C@H]1C(=O)N[C@@H](CC(C)C)C(=O)N[C@@H](CC(C)C)C(=O)N[C@@H](CC(C)C)C(=O)N[C@@H](CC(C)C)C(=O)N[C@@H](CC(=O)O)C(=O)N[C@@H](CC(C)C)C(=O)N[C@@H](C)C(=O)N[C@@H](CC(C)C)C(=O)N[C@@H](CC(C)C)C(=O)N[C@H](C(=O)N[C@@H](CC(=O)O)C(=O)N[C@@H](C)C(=O)N[C@@H](CC(=O)O)C(=O)N[C@@H](CCC(=O)O)C(=O)NCC(=O)N[C@H](C(=O)O)[C@@H](C)O)C(C)C)[C@@H](C)O)[C@@H](C)O` [WT, reference compound], the “State of the peptide in aqueous solution (solubility / aggregation)” value (“State … (solubility / aggregation)” below) was “unfolded and monomeric”. For the compound “AAEQNPIYWARYADWLFTDLPLLLLDLLALLVDADEGT [3D]”, the “State … (solubility / aggregation)” value is given as “aggregated state of the peptide in solution even at low concentrations”. “AAEQNPIYWARYADWLFTTPLLLLALALLVDADEGT [D25A]”: the “State … (solubility / aggregation)” value was “probably, more aggregated in solution”.

For “AAEQNPIYWARYADWLFTTPLLLLELALLVDADEGT [D25E]”, the “State … (solubility / aggregation)” value is “remain soluble and monomeric in solution”.

In the case of “AAEQNPIYWARYAEWLFTTPLLLLDLALLVDADEGT [D14E]”, the “State … (solubility / aggregation)” value is “remain soluble and monomeric in solution”.
